Test results published in ChEMBL document CHEMBL1132437, “Synthesis and antimicrobial activity of 4H-4-oxoquinolizine derivatives: consequences of structural modification at the C-8 position” (1999).
Values after ≈ are worked out from the molar mass of the structure shown.

Assays:
Enterococcus faecium = assay: In vitro antibacterial activity against gram-positive Enterococcus faecium ATCC 8043; format: functional; settings: Enterococcus faecium, ATCC 8043; read-out: MIC
Procedure, shortened: (§1)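 Agar dilution MIC determination following the National Committee for Clinical Laboratory Standards recommendations.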

Escherichia coli [1] = assay: In vitro antibacterial activity against gram negative Escherichia coli KNK 437; format: functional; settings: Escherichia coli; read-out: MIC; procedure, shortened: as §1
Pseudomonas aeruginosa [2] = assay: In vitro antibacterial activity against gram negative P. aeruginosa DPHP 5263; format: functional; settings: Pseudomonas aeruginosa, DPHP 5263; read-out: MIC; procedure, shortened: as §1
Burkholderia cepacia [3] = assay: In vitro antibacterial activity against Pseudomonas cepacia 2961 a ciprofloxacin resistant strain; format: functional
Procedure, shortened: (§2)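 MIC by agar dilution following National Committee for Clinical Laboratory Standards recommendations. P. cepacia 2961 is a ciprofloxacin-resistant strain; S. pyogenes 930 is erythromycin-resistant.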

Staphylococcus aureus [4] = assay: In vitro antibacterial activity against gram-positive Staphylococcus aureus 1775; format: functional; procedure, shortened: as §1
Staphylococcus aureus [5] = assay: In vitro antibacterial activity against gram-positive Staphylococcus aureus NCTC 10649M; format: functional; settings: Staphylococcus aureus, NCTC 10649; read-out: MIC; procedure, shortened: as §1
Burkholderia cepacia [6] = assay: In vitro antibacterial activity against gram negative P. cepacia 2961
Pseudomonas aeruginosa [7] = assay: In vivo efficacy against Pseudomonas aeruginosa 5007 in mouse protection test after subcutaneous administration; format: functional; settings: Pseudomonas aeruginosa, sc; read-out: ED50
Procedure, shortened: (§3)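 Mouse protection model: mice infected intravenously with 100-fold LD50 of the organism. Compound given by subcutaneous injection or oral gavage at 1 and 5 h after infection, over a dose range. Deaths tracked for 7 days post-inoculation. ED50 is the dose giving 50% survival of treated mice over the trial.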

Staphylococcus aureus [8] = assay: In vivo efficacy against Staphylococcus aureus NCTC 10649M in mouse protection test after p.o. administration.; format: functional; procedure, shortened: as §3
Mus musculus [9] = assay: In vivo efficacy against Staphylococcus aureus NCTC 10649M in mouse protection test after sub cutaneous administration; format: functional; procedure, shortened: as §3
Streptococcus pneumoniae = assay: In vivo efficacy against Streptococcus pneumoniae ATCC 6303 in mouse protection test after s.c. administration.; format: functional; procedure, shortened: as §3
Mus musculus [10] = assay: In vivo efficacy against Streptococcus pneumoniae ATCC 6303 in mouse protection test […].; format: functional; procedure, shortened: as §3
Escherichia coli [11] = assay: In vivo efficacy against Escherichia coli JUHL in mouse protection test after p.o. administration.; format: functional; procedure, shortened: as §3
Escherichia coli [12] = assay: In vivo efficacy against Escherichia coli JUHL in mouse protection test after subcutaneous administration; format: functional; procedure, shortened: as §3
Pseudomonas aeruginosa [13] = assay: In vivo efficacy against Pseudomonas aeruginosa 5007 in mouse protection test after administration by oral gavage; format: functional; procedure, shortened: as §3
Pseudomonas aeruginosa [14] = assay: In vitro antibacterial activity against Gram-negative Pseudomonas aeruginosa 5007; format: functional; settings: Pseudomonas aeruginosa; read-out: MIC; procedure, shortened: as §1
Burkholderia cepacia [15] = assay: In vitro antibacterial activity against gram negative Pseudomonas cepacia 2961; format: functional; settings: Burkholderia cepacia; read-out: MIC; procedure, shortened: as §1
Streptococcus pyogenes [16] = assay: In vitro antibacterial activity against Streptococcus pyogenes 930 an erythromycin-resistant; format: functional; procedure, shortened: as §2
Staphylococcus aureus [17] = assay: In vivo efficacy against Staphylococcus aureus NCTC 10649M in mouse; format: functional; settings: Staphylococcus aureus; read-out: ED50; procedure, shortened: as §3
Mus musculus [18] = assay: In vivo efficacy against Streptococcus pneumoniae ATCC 6303 in mouse protection test after administration by oral gavage; format: functional; procedure, shortened: as §3
Mus musculus [19] = assay: In vivo efficacy against Escherichia coli JUHL in mouse protection test after administration by oral gavage; format: functional; procedure, shortened: as §3
Mus musculus [20] = assay: In vivo antibacterial activity (dose protecting 50% mice)against Gram-positive S aureus NCTC 10649M after subcutaneous administration.; format: functional; settings: sc; procedure, shortened: as §3
Mus musculus [21] = assay: n vivo efficacy against Streptococcus pneumoniae ATCC 6303 in mouse protection test after administration by oral gavage; format: functional; procedure, shortened: as §3
Streptococcus pyogenes [22] = assay: In vitro antibacterial activity against gram positive Streptococcus pyogenes 930; format: functional; settings: Streptococcus pyogenes; read-out: MIC; procedure, shortened: as §1
Mus musculus [23] = assay: In vivo efficacy against Escherichia coli JUHL in mouse protection test after by oral gavage; format: functional; procedure, shortened: as §3
[24] = Staphylococcus aureus, read-out: MIC
[25] = Pseudomonas aeruginosa, po, read-out: ED50
[26] = Escherichia coli, sc, read-out: ED50
[27] = Staphylococcus aureus, po, read-out: ED50

| MIC (Enterococcus faecium) [µg/mL] | MIC (Escherichia coli [1]) [µg/mL] | MIC (Staphylococcus aureus [5]) [µg/mL] | MIC (Pseudomonas aeruginosa [14]) [µg/mL] | MIC (Burkholderia cepacia [15]) [µg/mL] | MIC (Streptococcus pyogenes [22]) [µg/mL] | SMILES | MIC (Pseudomonas aeruginosa [2]) [µg/mL] | MIC (Staphylococcus aureus [4]; [24]) [µg/mL] | ED50 (Pseudomonas aeruginosa [7]) [mg/kg] | ED50 (Pseudomonas aeruginosa [13]; [25]) [mg/kg] | ED50 (Staphylococcus aureus [17]) [mg/kg] | ED50 (Escherichia coli [12]; [26]) [mg/kg] | ED50 (Staphylococcus aureus [8]; [27]) [mg/kg] | also measured |
| --- | --- | --- | --- | --- | --- | --- | --- | --- | --- | --- | --- | --- | --- | --- |
|  |  |  |  |  |  | Cc1c(N2CC[C@H](C)C(N)C2)c(F)cn2c(=O)c(C(=O)O)cc(C3CC3)c12 (single isomer, unassigned) |  |  | > 32 | > 50 |  |  |  | ED50 (Staphylococcus aureus [8]): 6.3 mg/kg; ED50 (Mus musculus [9]): 1.2 mg/kg; ED50 (Streptococcus pneumoniae): 8 mg/kg; ED50 (Mus musculus [10]): 5.2 mg/kg; ED50 (Escherichia coli [11]): 12.5 mg/kg; ED50 (Escherichia coli [12]): 2 mg/kg |
| 0.05 (≈ 0.135 µM) | 0.2 (≈ 0.538 µM) | 0.02 (≈ 0.0538 µM) |  | 1.56 (≈ 4.2 µM) |  | Cc1c(N2C[C@@H]3CCN[C@@H]3C2)c(F)cn2c(=O)c(C(=O)O)cc(C3CC3)c12 (stereo in doubt; 3gg) |  |  | 6.4 |  | 5 | 0.4 |  | ED50 (Mus musculus [18]): 7.6 mg/kg; ED50 (Mus musculus [19]): 2.5 mg/kg; ED50 (Pseudomonas aeruginosa [13]): 39.1 mg/kg; ED50 (Mus musculus [20]): 0.7 mg/kg; MIC (Staphylococcus aureus [4]): 0.39 µg/mL (≈ 1.05 µM) |
| 0.1 (≈ 0.255 µM) | 0.2 (≈ 0.511 µM) | 0.01 (≈ 0.0255 µM) | 0.78 (≈ 1.99 µM) | 3.1 (≈ 7.92 µM) | 0.1 (≈ 0.255 µM) | Cc1c(N2CC[C@H](NCCF)C2)c(F)cn2c(=O)c(C(=O)O)cc(C3CC3)c12 | 12.5 (≈ 31.9 µM) | 0.39 (≈ 0.996 µM) | > 32 | > 50 | 1.1 | 4.9 | 7.5 | ED50 (Escherichia coli [11]; Escherichia coli, po, read-out: ED50): 17.2 mg/kg; ED50 (Mus musculus [21]): 9.9 mg/kg |
| 0.39 (≈ 0.967 µM) | 0.39 (≈ 0.967 µM) | 0.05 (≈ 0.124 µM) | 1.56 (≈ 3.87 µM) | 0.78 (≈ 1.93 µM) | 0.39 (≈ 0.967 µM) | COCCN[C@H]1CCN(c2c(F)cn3c(=O)c(C(=O)O)cc(C4CC4)c3c2C)C1 | 12.5 (≈ 31 µM) | 1.56 (≈ 3.87 µM) |  |  | 6.1 | 2.5 | 18.1 | ED50 (Mus musculus [23]): > 10 mg/kg |

| SMILES | MIC (Enterococcus faecium) [µg/mL] | MIC (Escherichia coli [1]) [µg/mL] | MIC (Staphylococcus aureus [5]) [µg/mL] | MIC (Pseudomonas aeruginosa [14]) [µg/mL] | MIC (Burkholderia cepacia [15]) [µg/mL] | MIC (Streptococcus pyogenes [22]) [µg/mL] | MIC (Pseudomonas aeruginosa [2]) [µg/mL] | MIC (Staphylococcus aureus [4]; [24]) [µg/mL] | ED50 (Pseudomonas aeruginosa [7]) [mg/kg] | ED50 (Pseudomonas aeruginosa [13]; [25]) [mg/kg] | ED50 (Staphylococcus aureus [17]) [mg/kg] | ED50 (Escherichia coli [12]; [26]) [mg/kg] | ED50 (Staphylococcus aureus [8]; [27]) [mg/kg] | also measured |
| --- | --- | --- | --- | --- | --- | --- | --- | --- | --- | --- | --- | --- | --- | --- |
| Cc1c(N2CCC3(CCCC3N)C2)c(F)cn2c(=O)c(C(=O)O)cc(C3CC3)c12 (configuration not stated) | 0.1 (≈ 0.25 µM) | 0.2 (≈ 0.501 µM) | 0.05 (≈ 0.125 µM) |  |  |  | 6.2 (≈ 15.5 µM) | 0.78 (≈ 1.95 µM) |  |  |  |  |  | MIC (Burkholderia cepacia [3]): 3.1 µg/mL (≈ 7.76 µM); MIC (Burkholderia cepacia [6]): 0.78 µg/mL (≈ 1.95 µM) |
| Cc1c(N2C[C@@H](C)[C@H](N)C2)c(F)cn2c(=O)c(C(=O)O)cc(C3CC3)c12 | 0.05 (≈ 0.139 µM) | 0.05 (≈ 0.139 µM) | 0.02 (≈ 0.0556 µM) | 0.2 (≈ 0.556 µM) | 0.78 (≈ 2.17 µM) |  | 1.56 (≈ 4.34 µM) | 0.78 (≈ 2.17 µM) |  |  |  |  |  | MIC (Streptococcus pyogenes [16]): 0.05 µg/mL (≈ 0.139 µM) |
